Measurements from publication PMC4278532 (Environmental Toxicology and Chemistry / Setac, 2014).

What was measured:
AhR = settings: cited from earlier work
[1] = target: T1, human aryl hydrocarbon receptor (AhR) (Homo sapiens, UniProt P35869); test: Yeast bioassay; type: cell-based; settings: for concentration at which the bioassay response showed signs of saturation: Figure 3
In short: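 Engineered S. cerevisiae YCM3 (W303a-derived) carries chromosomal full-length human AhR/ARNT under the galactose promoter and a 5×XRE-LacZ plasmid. Kept in glucose medium, diluted to A600 0.04 in 2% galactose medium, exposed 18 h at 30 °C (1% DMSO vehicle). ONPG assay pH 7.0, ~5 min, 37 °C, Na2CO3 stop. A405 normalized to A600, % of 1 µM β-naphthoflavone. Two-parameter fit; n = 4, ≥3 experiments.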

YCM3 yeast cells = test: Toxicity to the yeast cells; type: cell-based, Saccharomyces cerevisiae; settings: for concentrations toxic to the yeast cells: 18 h, precluded data collection; for toxicity to the yeast cells: compared with 2-MP, 3-MP, 4-MP, tested up to 100 µM
[2] = target: T1, human aryl hydrocarbon receptor (AhR); settings: cited from earlier work

T1 sequence (P35869 11-848): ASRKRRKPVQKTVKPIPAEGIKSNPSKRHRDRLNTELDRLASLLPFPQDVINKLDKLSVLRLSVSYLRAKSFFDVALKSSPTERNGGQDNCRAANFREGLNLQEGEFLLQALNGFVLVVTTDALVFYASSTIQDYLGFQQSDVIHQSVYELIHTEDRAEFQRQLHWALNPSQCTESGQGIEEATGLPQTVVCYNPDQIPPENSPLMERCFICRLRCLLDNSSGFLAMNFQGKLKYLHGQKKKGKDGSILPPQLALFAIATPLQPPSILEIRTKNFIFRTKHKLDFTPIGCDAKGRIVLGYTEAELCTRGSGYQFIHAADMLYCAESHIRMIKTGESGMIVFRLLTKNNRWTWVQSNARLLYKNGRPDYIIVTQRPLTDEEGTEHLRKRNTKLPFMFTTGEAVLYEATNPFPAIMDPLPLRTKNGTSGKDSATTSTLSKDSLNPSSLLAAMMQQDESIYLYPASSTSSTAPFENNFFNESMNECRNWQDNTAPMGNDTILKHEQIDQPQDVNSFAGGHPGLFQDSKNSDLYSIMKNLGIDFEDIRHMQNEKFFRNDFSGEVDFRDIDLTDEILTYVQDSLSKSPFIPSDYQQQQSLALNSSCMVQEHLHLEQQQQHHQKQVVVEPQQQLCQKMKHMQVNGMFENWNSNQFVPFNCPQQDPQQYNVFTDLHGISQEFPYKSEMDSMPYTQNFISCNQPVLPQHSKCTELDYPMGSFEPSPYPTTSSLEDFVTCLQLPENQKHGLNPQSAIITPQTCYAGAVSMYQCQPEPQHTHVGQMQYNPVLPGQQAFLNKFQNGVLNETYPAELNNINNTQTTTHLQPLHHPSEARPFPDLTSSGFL
T1 sequence (P27540 whole entry partner): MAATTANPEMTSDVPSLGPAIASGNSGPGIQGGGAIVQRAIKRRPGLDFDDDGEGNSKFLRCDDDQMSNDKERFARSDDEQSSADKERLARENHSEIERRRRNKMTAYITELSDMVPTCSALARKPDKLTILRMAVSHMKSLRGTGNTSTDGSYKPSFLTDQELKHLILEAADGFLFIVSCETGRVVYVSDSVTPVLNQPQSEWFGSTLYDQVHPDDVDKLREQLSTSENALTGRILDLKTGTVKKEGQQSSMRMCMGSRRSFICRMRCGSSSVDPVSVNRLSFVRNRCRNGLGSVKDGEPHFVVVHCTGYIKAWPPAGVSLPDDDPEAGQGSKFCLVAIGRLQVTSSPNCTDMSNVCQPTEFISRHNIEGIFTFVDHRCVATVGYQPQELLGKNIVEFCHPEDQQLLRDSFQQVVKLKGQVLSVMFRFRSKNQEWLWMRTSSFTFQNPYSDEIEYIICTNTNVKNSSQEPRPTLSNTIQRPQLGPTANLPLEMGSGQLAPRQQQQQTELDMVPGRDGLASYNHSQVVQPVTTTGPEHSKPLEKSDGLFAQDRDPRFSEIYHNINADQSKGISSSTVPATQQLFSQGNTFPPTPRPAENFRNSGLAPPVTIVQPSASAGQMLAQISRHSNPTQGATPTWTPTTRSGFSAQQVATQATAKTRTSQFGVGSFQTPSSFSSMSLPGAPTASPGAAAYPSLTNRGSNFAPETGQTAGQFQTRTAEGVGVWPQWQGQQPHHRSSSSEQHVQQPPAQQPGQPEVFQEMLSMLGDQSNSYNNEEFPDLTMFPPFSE

Row | SMILES | AhR activation in a rat liver system (AhR) | concentration at which the bioassay response showed signs of saturation [1] [µM] | concentrations toxic to the yeast cells (YCM3 yeast cells) | further results
1 | Cc1cccc2c1ccc1ccccc12 [1-MP, 1-methylphenanthrene] | stronger than 9-MP | 30 | – | –
2 | Cc1ccc2c(ccc3ccccc32)c1 [2-MP, 2-methylphenanthrene] | stronger than 9-MP | – | above 50 µM | –
3 | Cc1ccc2ccc3ccc(C)cc3c2c1 [3,6-DMP, 3,6-dimethylphenanthrene] | – | – | – | signal in the bioassay relative to that produced by phenanthrene and the monomethylated derivatives [1]: approximately 50%
4 | Cc1ccc2ccc3ccccc3c2c1 [3-MP, 3-methylphenanthrene] | stronger than 9-MP | – | above 50 µM | –
5 | Cc1cccc2ccc3ccccc3c12 [4-MP, 4-methylphenanthrene] | – | – | above 50 µM | –
6 | Cc1cc2ccccc2c2ccccc12 [9-MP, 9-methylphenanthrene] | – | 100 | – | toxicity to the yeast cells (YCM3 yeast cells): less toxic to the yeast cells
7 | c1ccc2c(c1)ccc1ccccc12 [Phenanthrene, phenanthrene, reference compound] | – | 100 | – | toxicity to the yeast cells (YCM3 yeast cells): less toxic to the yeast cells
8 | c1ccc2c(c1)cc1ccc3cccc4ccc2c1c34 [benzo[a]pyrene] | – | – | – | activity in this yeast bioassay [2]: very potent activator
9 | O=c1cc(-c2ccccc2)oc2ccc3ccccc3c12 [β-NF, β-naphthoflavone] | – | – | – | AhR agonism ([2]; positive control): strong agonist
